Laboratory results published in PMC5900333 (ACS Medicinal Chemistry Letters, 2018).

Tests used:
[1] = molecular target: rabbit fast skeletal muscle myofibrils (Oryctolagus cuniculus, UniProt P02586+P02641+P02643); assay: Fast skeletal myofibril ATPase assay; format: biochemical; conditions: 14 vs 13; 25 vs bromo 14
Procedure, shortened: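 Rabbit fast skeletal muscle myofibrils; the read-out is the rate of ATP hydrolysis. The assay runs at a calcium level of 25% of that giving a maximal response in control preparations. AC40 is the test compound concentration that raises myofibril ATPase activity by 40%. Experiments were run in duplicate, and the fold potency change is taken from the AC40 values.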

[2] = Rat pharmacokinetics; conditions: both, Sprague-Dawley, in vivo, iv
[3] = system: PT-EAMG (passive transfer experimental autoimmune myasthenia gravis) rat model; conditions: rats treated with anti-nAchRα antibody; cited from earlier work
[4] = ALS patients taking both 25 and Riluzole; cited from earlier work
[5] = Microsomal turnover, rat; format: in vitro ADME
[6] = Microsomal turnover, human; format: in vitro ADME
[7] = In vivo clearance across nonclinical species vs hepatic blood flow
[8] = system: extensor digitorum longus (EDL) muscle; assay: In situ EDL muscle force; format: in vivo; conditions: rat, systemic infusion, submaximal stimulation rates
[9] = molecular target: T1, CYP1A2 (Homo sapiens, UniProt P05177); assay: Cytochrome P450 inhibition and time-dependent inhibition; format: in vitro ADME; conditions: liver microsomes, probe phenacetin
T1 sequence (P05177 1-516): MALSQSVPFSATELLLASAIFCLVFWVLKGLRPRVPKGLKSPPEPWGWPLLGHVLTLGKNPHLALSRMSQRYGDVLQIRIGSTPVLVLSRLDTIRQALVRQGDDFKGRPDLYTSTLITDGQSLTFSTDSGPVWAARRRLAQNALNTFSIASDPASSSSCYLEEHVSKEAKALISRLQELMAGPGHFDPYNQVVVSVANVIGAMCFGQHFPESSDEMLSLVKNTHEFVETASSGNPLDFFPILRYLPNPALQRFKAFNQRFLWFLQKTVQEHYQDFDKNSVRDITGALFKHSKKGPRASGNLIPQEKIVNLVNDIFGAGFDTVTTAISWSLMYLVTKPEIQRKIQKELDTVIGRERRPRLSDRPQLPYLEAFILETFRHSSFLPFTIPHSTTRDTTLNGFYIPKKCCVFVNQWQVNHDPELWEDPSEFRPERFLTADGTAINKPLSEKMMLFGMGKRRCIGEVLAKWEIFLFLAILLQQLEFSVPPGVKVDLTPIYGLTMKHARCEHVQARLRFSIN

[10] = system: B6SJL-SOD1^G93A mouse; conditions: B6SJL-SOD1G93A mice, single dose; cited from earlier work
[11] = system: patients with ALS; conditions: Phase 3, patients with ALS; ref VITALITY-ALS, NCT02496767; cited from earlier work
[12] = system: tibialis anterior; conditions: healthy humans, nerve stimulation; cited from earlier work
[13] = Mouse pharmacokinetics; conditions: in vivo, iv, 1 mg/kg

rabbit fast skeletal muscle myofibrils, sequence (P02586 2-160 limits assumed): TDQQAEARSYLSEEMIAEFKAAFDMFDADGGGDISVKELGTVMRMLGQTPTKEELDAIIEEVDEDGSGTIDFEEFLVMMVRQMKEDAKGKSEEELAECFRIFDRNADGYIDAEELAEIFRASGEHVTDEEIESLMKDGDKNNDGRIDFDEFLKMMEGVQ
rabbit fast skeletal muscle myofibrils, sequence (P02643 2-182 limits assumed): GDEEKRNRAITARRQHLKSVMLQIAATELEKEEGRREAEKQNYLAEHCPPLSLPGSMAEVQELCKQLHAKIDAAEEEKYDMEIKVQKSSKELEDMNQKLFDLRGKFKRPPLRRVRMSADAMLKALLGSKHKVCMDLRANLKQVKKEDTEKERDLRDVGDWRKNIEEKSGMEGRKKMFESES
rabbit fast skeletal muscle myofibrils, sequence (P02641 2-279 limits assumed): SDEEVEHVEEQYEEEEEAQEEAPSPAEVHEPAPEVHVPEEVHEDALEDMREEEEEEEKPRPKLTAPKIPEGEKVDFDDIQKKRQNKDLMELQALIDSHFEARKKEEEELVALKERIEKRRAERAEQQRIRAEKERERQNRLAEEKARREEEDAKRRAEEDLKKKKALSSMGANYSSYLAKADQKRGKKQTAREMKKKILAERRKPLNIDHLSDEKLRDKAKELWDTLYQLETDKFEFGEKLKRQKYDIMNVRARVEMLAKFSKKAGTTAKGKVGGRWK

fold improvement in biochemical potency over comparator [1]	clearance ([2]; 1 mg/kg)	Re (r), ratio of extraction in microsomes [5]	Re (h), ratio of extraction in microsomes [6]	in vivo clearance as share of hepatic blood flow [7]	IC50 shift at 30 min [9]	clearance [2]	clearance [13]	Structure (SMILES)	grip strength [3]	drug-drug interaction: change of Riluzole concentrations [4]	in situ EDL muscle force [8]	in situ EDL muscle force ([8]; listed as tirasemtiv)	muscle function and performance in ALS mouse model [10]	primary end point: change from baseline in slow vital capacity (SVC) at 24 weeks [11]	force produced by the tibialis anterior [12]
3 fold	19 mL/min/kg	–	–	–	–	–	–	CCC(CC)n1c(=O)[nH]c2ncc(Br)nc21 [Compound 14]	–	–	–	–	–	–	–
3 fold	2.6 mL/min/kg	0.26	<0.21	less than 15 % of hepatic blood flow	> 3	2.6 mL/min/kg	13.9 mL/min/kg	C#Cc1cnc2nc(O)n(C(CC)CC)c2n1 [Compound 25, tirasemtiv]	increased grip strength	approximate doubling of Riluzole concentrations	rapid, dose-dependent increases in muscle force at submaximal stimulation rates	concentration-dependent improvement in muscle force production in situ	significantly increased submaximal isometric force, forelimb grip strength, grid hang time, and rotarod performance	did not meet its primary end point	increased force produced by the tibialis anterior in a dose-, concentration-, and frequency-dependent manner
–	7.7 mL/min/kg	–	–	–	–	–	–	CCC(CC)n1c(=O)[nH]c2ncc(Cl)nc21 [Compound 21]	–	–	–	–	–	–	–
